Active and inactive are the calls of the source. The rule behind the calls is not given here.
Tests used:
[1] = Displacement of [3H]2-BFI from Sprague-Dawley rat I2 imidazoline binding site by liquid scintillation counting
[2] = target: T1, Alpha-2C adrenergic receptor (Homo sapiens) (UniProt P18825); test: Antagonist activity at human Alpha-2C adrenergic receptor expressed in CHO cells assessed as inhibition of clonidine-induced extracellular acidification after 30 mins by cytosensor microphysiometry; type: functional, cell-based
T1 sequence (whole entry): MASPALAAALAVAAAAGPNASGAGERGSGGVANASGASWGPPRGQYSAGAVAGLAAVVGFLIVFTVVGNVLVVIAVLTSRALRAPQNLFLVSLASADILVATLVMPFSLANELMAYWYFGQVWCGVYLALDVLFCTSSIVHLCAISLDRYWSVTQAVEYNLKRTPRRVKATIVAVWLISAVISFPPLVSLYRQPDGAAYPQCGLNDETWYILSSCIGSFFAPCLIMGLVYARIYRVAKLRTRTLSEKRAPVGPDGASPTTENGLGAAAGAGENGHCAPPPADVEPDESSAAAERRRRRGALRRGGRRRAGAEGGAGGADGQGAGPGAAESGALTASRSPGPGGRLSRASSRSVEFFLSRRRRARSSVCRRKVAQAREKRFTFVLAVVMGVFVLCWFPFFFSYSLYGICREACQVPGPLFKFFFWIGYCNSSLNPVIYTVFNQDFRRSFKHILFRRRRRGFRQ
Summary of the method: (§1)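 pKb from cytosensor microphysiometry on CHO cells each expressing one human α2 subtype (α2A, α2B or α2C). Antagonist shift of the clonidine agonist concentration-effect curve was measured. Means ± SEM of three to six separate experiments.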

[3] = target: T2, Alpha-2C adrenergic receptor (Homo sapiens, UniProt P18825); test: Displacement of [3H]RX821002 from human Alpha-2C adrenergic receptor expressed in CHO cells after 30 mins by scintillation counting; type: cell-based
T2 sequence (P18825 whole entry): T1 sequence (whole entry)

[4] = target: T3, Alpha-2A adrenergic receptor (Homo sapiens, UniProt P08913); test: Displacement of [3H]RX821002 from human alpha2A adrenergic receptor expressed in CHO cells after 30 mins by scintillation counting; type: cell-based
T3 sequence (P08913 whole entry): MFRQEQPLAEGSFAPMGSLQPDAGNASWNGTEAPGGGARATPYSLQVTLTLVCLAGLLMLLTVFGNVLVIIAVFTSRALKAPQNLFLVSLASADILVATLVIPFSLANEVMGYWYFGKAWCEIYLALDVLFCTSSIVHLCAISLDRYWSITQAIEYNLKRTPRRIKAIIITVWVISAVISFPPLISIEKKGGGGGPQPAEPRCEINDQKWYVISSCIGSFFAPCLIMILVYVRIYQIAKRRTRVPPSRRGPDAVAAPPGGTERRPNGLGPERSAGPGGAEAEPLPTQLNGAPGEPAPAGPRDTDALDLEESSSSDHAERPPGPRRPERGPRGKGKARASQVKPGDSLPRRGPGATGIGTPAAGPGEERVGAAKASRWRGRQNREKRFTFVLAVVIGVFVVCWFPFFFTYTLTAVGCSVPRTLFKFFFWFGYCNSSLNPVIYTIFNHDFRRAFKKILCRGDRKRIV

[5] = target: T4, Alpha-2B adrenergic receptor (Homo sapiens) (UniProt P18089); test: Antagonist activity at human alpha2B adrenergic receptor expressed in CHO cells assessed as inhibition of clonidine-induced extracellular acidification after 30 mins by cytosensor microphysiometry; type: functional, cell-based; summary of the method: as §1
T4 sequence (whole entry): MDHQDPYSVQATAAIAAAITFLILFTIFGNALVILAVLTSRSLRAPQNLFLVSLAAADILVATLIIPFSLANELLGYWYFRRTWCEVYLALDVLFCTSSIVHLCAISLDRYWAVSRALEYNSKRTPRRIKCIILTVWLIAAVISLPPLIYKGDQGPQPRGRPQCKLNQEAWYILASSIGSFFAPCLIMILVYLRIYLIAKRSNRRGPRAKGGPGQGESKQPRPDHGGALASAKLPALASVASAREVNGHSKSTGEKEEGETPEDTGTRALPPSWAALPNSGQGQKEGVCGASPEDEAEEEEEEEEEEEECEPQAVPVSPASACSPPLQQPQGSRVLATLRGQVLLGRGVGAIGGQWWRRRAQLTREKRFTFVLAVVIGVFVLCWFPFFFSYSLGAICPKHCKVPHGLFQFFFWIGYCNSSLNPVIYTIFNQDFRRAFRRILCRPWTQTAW

[6] = target: T5, Alpha-2A adrenergic receptor (Homo sapiens) (UniProt P08913); test: Antagonist activity at human alpha2A adrenergic receptor expressed in CHO cells assessed as inhibition of clonidine-induced extracellular acidification after 30 mins by cytosensor microphysiometry; type: functional, cell-based; summary of the method: as §1
T5 sequence (whole entry): T3 sequence (P08913 whole entry)

[7] = target: T6, Alpha-2B adrenergic receptor (Homo sapiens, UniProt P18089); test: Displacement of [3H]RX821002 from human alpha2B adrenergic receptor expressed in CHO cells after 30 mins by scintillation counting; type: cell-based
T6 sequence (P18089 whole entry): T4 sequence (whole entry)

[8] = tested on: Mus musculus; test: Analgesic activity in CD1 mouse assessed as latency in radiant heat-induced tail flick at 5 mg/kg, sc after 30 mins; type: functional, organism-based; set-up: dose 5 mg/kg
Summary of the method: (§2)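 Male CD-1 mice, 25–35 g. Radiant heat tail-flick: I.R. source aimed at lower third of tail; basal latency (2-3 s) is the mean of two trials 30 min apart. Test agent 1 or 2 mg/kg ip, or distilled water vehicle, given 15 min before morphine 5.0 mg/kg sc or saline. Readings at 30, 60, 90, 120 and 240 min after morphine, as %MPE; 8–10 mice, means ± SEM.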

[9] = tested on: Mus musculus; test: Potentiation of morphine-induced analgesic activity in CD1 mouse assessed as latency in radiant heat-induced tail flick at 1.250 mg/kg, ip administered 15 mins prior to morphine measured up to 120 mins; type: functional, organism-based; set-up: dose 1.25 mg/kg
Summary of the method: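 Male CD-1 mice (25–35 g) were given ip pretreatment in distilled-water vehicle 15 min before morphine 5.0 mg/kg sc or saline. Radiant-heat IR tail-flick was applied to the lower third of the tail. Basal latency (2–3 s) was the mean of two trials 30 min apart. Readings at 30, 60, 90, 120 and 240 min post-morphine were expressed as %MPE. Means ± SEM, 8–10 mice.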

[10] = tested on: Mus musculus; test: Potentiation of morphine-induced analgesic activity in CD1 mouse assessed as latency in radiant heat-induced tail flick at 1 mg/kg, ip administered 15 mins prior to morphine measured up to 120 mins; type: functional, organism-based; set-up: dose 1 mg/kg; summary of the method: as §2
[11] = tested on: Mus musculus; test: Antinociceptive activity in CD1 mouse assessed as latency in radiant heat-induced tail flick at 2 mg/kg, ip from 30 to 240 mins; type: functional, organism-based; set-up: dose 2 mg/kg; summary of the method: as §2
[12] = target: T7, 5-hydroxytryptamine receptor 1A (Homo sapiens, UniProt P08908); test: Binding affinity to 5HT1A receptor
T7 sequence (P08908 whole entry): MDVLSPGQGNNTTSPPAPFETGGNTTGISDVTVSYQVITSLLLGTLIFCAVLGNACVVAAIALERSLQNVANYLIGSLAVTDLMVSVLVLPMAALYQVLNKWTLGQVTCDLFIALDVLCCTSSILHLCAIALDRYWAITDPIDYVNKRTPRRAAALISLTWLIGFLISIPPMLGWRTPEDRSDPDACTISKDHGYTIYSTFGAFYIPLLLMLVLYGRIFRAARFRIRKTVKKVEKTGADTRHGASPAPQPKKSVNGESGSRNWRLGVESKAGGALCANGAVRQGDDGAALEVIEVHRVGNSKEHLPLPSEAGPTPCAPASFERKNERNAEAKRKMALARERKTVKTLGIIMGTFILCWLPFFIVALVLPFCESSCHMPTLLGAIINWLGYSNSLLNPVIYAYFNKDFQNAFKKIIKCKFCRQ

[13] = tested on: Mus musculus; test: Potentiation of morphine-induced analgesic activity in CD1 mouse assessed as latency in radiant heat-induced tail flick at 2 mg/kg, ip administered 15 mins prior to morphine measured up to 120 mins; type: functional, organism-based; set-up: dose 2 mg/kg; summary of the method: as §2
[14] = tested on: Mus musculus; test: Antinociceptive activity in CD1 mouse assessed as latency in radiant heat-induced tail flick at 1 mg/kg, ip from 30 to 240 mins; type: functional, organism-based; set-up: dose 1 mg/kg; summary of the method: as §2
[15] = target: T8, Alpha-1A adrenergic receptor (Homo sapiens, UniProt P35348); test: Binding affinity to alpha1A adrenergic receptor
T8 sequence (P35348 whole entry): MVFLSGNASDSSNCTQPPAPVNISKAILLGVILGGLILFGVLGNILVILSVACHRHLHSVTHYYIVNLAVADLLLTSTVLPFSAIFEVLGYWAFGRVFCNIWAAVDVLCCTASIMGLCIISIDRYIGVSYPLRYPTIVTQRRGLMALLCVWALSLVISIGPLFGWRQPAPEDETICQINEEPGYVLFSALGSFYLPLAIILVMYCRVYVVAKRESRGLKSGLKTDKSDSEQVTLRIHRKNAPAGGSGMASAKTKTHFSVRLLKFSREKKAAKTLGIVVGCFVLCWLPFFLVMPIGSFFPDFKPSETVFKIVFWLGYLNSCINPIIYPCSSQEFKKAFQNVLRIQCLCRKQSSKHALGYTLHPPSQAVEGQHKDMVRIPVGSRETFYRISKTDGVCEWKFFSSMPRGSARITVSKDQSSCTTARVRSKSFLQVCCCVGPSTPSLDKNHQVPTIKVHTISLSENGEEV

[16] = tested on: Mus musculus; test: Potentiation of morphine-induced analgesic activity in ip dosed CD1 mouse assessed as latency in radiant heat-induced tail flick administered 15 mins prior to morphine in the presence of 2 mg/kg, ip of idazoxan; type: functional; settings: route intraperitoneal
Summary of the method: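 CD-1 mice, radiant heat tail-flick. […] Test agent given 15 min before morphine 5.0 mg/kg sc. Latency read after morphine.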

[17] = Binding affinity to I2 imidazoline binding site
[18] = Selectivity ratio of I2 imidazoline binding site to alpha2 adrenergic receptor

SMILES	pKb [2]	Ki [3]	Ki [4]	pKb [5]	pKb [6]	Ki [7]	also measured
c1ccc([C@H]2CO[C@H](C3=NCCN3)CO2)cc1	< 5	> 10 µM	7.94 µM	< 5	< 5	> 10 µM	pKi [1]: 5.48
c1ccc([C@@H]2CO[C@@H](C3=NCCN3)CO2)cc1	< 5	> 10 µM	0.398 µM	< 5	6.4	> 10 µM	pKi [1]: 6.52
c1ccc(C2(c3ccccc3)COC(C3=NCCN3)CO2)cc1 (configuration not stated)	< 5	7.41 µM	> 10 µM	< 5	< 5	2.82 µM	
c1ccc(C2(c3ccccc3)COCC(C3=NCCN3)O2)cc1 (configuration not stated)	< 5	6.17 µM	3.8 µM	< 5	5.37	4.47 µM	
CN1CC[C@]23c4c5ccc(O)c4O[C@H]2[C@@H](O)C=C[C@H]3[C@H]1C5							Activity [8]: Active
COC(=O)[C@@H]1[C@H]2C[C@H]3c4[nH]c5ccccc5c4CCN3C[C@@H]2CC[C@@H]1O							Activity [9]: inactive
c1ccc(C2COC(C3=NCCN3)CO2)cc1 (racemic)	< 5	> 10 µM	0.501 µM	< 5	6.4	> 10 µM	pKi [1]: 6.35; Activity [10]: Active; Activity [11]: inactive; Ki [12]: > 10 µM; Activity [13]: Active; Activity [14]: inactive; Ki [15]: > 10 µM; Activity [16]: -24%
c1ccc([C@@H]2CO[C@H](C3=NCCN3)CO2)cc1 (relative stereo)	< 5	> 10 µM	> 10 µM	5.5	< 5	> 10 µM	
c1ccc([C@H]2COC[C@@H](C3=NCCN3)O2)cc1 (relative stereo)	< 5	> 10 µM	5.37 µM	5.18	< 5	> 10 µM	
c1ccc([C@@H]2COC[C@@H](C3=NCCN3)O2)cc1 (relative stereo)	< 5	> 10 µM	6.31 µM	< 5	< 5	> 10 µM	
c1ccc2c(c1)OCC(C1=NCCN1)O2 (configuration not stated) [IDAZOXAN]	7.92			7.16	7.73		pKi [17]: 8.37; Activity [13]: inactive
c1ccc(CCC2=NCCN2)cc1 [PHENYZOLINE]							pKi [17]: 8.6; Selectivity ratio [18]: 794

From ChEMBL document CHEMBL1955779, “Favourable involvement of α2A-adrenoreceptor antagonism in the I₂-imidazoline binding sites-mediated morphine analgesia enhancement” (Bioorg Med Chem, 2012)
